For test [1], the target named is T1, 5-hydroxytryptamine receptor 1A (Rattus norvegicus, UniProt P19327).
T1 sequence (P19327 whole entry): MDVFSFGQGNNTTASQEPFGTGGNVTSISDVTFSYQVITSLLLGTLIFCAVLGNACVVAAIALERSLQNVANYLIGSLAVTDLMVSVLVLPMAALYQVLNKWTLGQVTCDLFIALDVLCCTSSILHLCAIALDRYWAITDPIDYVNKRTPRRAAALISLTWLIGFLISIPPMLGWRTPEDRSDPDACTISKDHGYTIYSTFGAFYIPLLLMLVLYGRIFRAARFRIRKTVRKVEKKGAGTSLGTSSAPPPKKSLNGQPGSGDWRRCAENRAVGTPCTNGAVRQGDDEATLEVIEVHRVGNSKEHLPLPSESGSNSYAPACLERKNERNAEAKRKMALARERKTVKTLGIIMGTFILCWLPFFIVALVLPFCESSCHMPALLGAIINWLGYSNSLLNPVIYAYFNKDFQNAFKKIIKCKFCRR
The experiment in a line: Displacement of [3H]8-OH-DPAT from 5HT1A receptor in rat hippocampal membrane. Format: cell membranes, Hippocampus. In a few lines: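 Native receptor in rat hippocampal membranes, labelled with [3H]-8-OH-DPAT (170 Ci/mmol) and displaced by the compounds, which were tested without further purification. Screening used two compound concentrations. Full binding curves used 7–9 concentrations, each run in triplicate, and Ki was derived from inhibition of binding.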

Test [2] concerns the target 5-hydroxytryptamine receptor 2A (Rattus norvegicus, UniProt P14842). Put plainly: Displacement of [3H]ketanserin from 5HT2A receptor in rat cortical membrane. Format: cell membranes.

5-hydroxytryptamine receptor 2A, sequence (P14842 whole entry): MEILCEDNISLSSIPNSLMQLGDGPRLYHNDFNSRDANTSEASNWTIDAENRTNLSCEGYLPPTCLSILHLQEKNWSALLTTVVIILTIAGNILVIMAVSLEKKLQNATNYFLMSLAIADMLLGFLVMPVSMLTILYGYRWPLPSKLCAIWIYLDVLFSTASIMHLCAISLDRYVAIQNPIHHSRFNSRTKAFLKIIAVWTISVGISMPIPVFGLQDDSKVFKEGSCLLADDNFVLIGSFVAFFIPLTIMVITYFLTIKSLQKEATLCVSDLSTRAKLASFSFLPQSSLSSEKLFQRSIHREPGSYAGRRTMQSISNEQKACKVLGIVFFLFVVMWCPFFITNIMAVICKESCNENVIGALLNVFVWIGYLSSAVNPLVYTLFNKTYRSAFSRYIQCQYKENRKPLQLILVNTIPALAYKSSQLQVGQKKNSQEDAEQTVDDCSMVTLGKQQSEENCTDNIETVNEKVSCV

In the case of `O=C(N[C@H]1CC(=O)N(CCCN2CCN(c3cccc(Cl)c3)CC2)C1=O)C1CCCCC1`, the Ki in test [1] was 360 nM; in test [2] it was 92 nM. For `COc1ccccc1N1CCN(CCNC(=O)[C@@H]2CCCN2C(C)=O)CC1`, in that order: 6600 nM and 8600 nM.

Take `O=C(NCCN1CCN(c2cccc(Cl)c2)CC1)[C@@H]1CCCN1C(=O)c1ccccc1`: the results for the Ki in test [1] and in test [2] were 1950 nM and 1300 nM, respectively. Consider `O=C(NCCCN1CCN(c2cccc(Cl)c2)CC1)[C@@H]1CCC(=O)N1C(=O)C1CCCCC1`, for which the inhibition constant Ki in test [1] came out at 1730 nM; in test [2] it was 800 nM. As for `O=C1CC2(CCCCC2)C(=O)N1CCN1CCN(c2cccc(Cl)c2)CC1`, the values for the Ki in test [1] and in test [2] were 4.3 nM and 15 nM, respectively. For `COc1ccccc1N1CCN(CCN2C(=O)CC3(CCCCC3)C2=O)CC1`, the Ki in test [1] was 5.7 nM; in test [2] it was 254 nM. On to `COc1ccccc1N1CCN(CCN2C(=O)C[C@H](NC(=O)C34CC5CC(CC(C5)C3)C4)C2=O)CC1`, for which the Ki came out at 579 nM in test [1] and 4800 nM in test [2]. With `COc1ccccc1N1CCN(CCNC(=O)[C@@H]2CCCN2C(=O)C2CCCCC2)CC1`, the Ki in test [1] was 3550 nM; in test [2] it was 2330 nM. With `COc1ccccc1N1CCN(CCCCN2C(=O)C[C@H](NC(C)=O)C2=O)CC1`, affinity in test [1] was put at a Ki of 69 nM. In the case of `COc1ccccc1N1CCN(CCN2C(=O)CC(NC(C)=O)C2=O)CC1` (stereo not drawn), the results for the Ki in test [1] and in test [2] were 7590 nM and 5680 nM, respectively.

`COc1ccccc1N1CCN(CCCN2C(=O)C[C@H](NC(C)=O)C2=O)CC1`: in test [1], the Ki is 480 nM. For `COc1ccccc1N1CCN(CCN2C(=O)CCC2=O)CC1`, the inhibitory constant (Ki) in test [1] amounted to 2090 nM; in test [2] it was 17600 nM. The compound `COc1ccccc1N1CCN(CCCN2C(=O)C[C@H](NC(=O)C3CCCCC3)C2=O)CC1` yielded a Ki in test [1] of 230 nM. With `COc1ccccc1N1CCN(CCNC(=O)[C@@H]2CCC(=O)N2C(=O)C2CCCCC2)CC1`, the values for the Ki in test [1] and in test [2] were 1000 nM and 14900 nM, respectively. On to `COc1ccccc1N1CCN(CCN2C(=O)CC(C3CCCCC3)C2=O)CC1` (stereo not drawn), for which the inhibition constant Ki worked out at 24 nM in test [1] and 868 nM in test [2]. In test [1], `COc1ccccc1N1CCN(CCCN2C(=O)C[C@H](NC(=O)C34CC5CC(CC(C5)C3)C4)C2=O)CC1` came in with an inhibitory constant (Ki) of 63 nM. For `O=C(NCCCCN1CCN(c2cccc(Cl)c2)CC1)[C@@H]1CCC(=O)N1C(=O)C1CCCCC1`, the values for the Ki in test [1] and in test [2] were 111 nM and 163 nM, respectively. With `COc1ccccc1N1CCN(CCN2C(=O)C[C@H](NC(=O)C3CCCCC3)C2=O)CC1`, the Ki in test [1] came out at 7440 nM; in test [2], 7340 nM. The like results for `O=C1CC(C2CCCCC2)C(=O)N1CCN1CCN(c2cccc(Cl)c2)CC1` (stereo not drawn) were, in that order, 227 nM and 137 nM. With `COc1ccccc1N1CCN(CCCNC(=O)[C@@H]2CCC(=O)N2C(=O)c2ccccc2)CC1`, the affinity in test [1], expressed as Ki, was 390 nM.

Consider `COc1ccccc1N1CCN(CCNC(=O)[C@@H]2CCC(=O)N2C(=O)c2ccccc2)CC1`, for which the results for the Ki in test [1] and in test [2] were 1510 nM and 8710 nM, respectively. In the case of `O=C(NCCCCN1CCN(c2cccc(Cl)c2)CC1)[C@@H]1CCCN1C(=O)c1ccccc1`, the Ki in test [1] is 78 nM; in test [2] it was 128 nM. The like results for `O=C1CCC(=O)N1CCN1CCN(c2cccc(Cl)c2)CC1` were, in that order, 3670 nM and 2120 nM. Regarding `O=C(N[C@H]1CC(=O)N(CCN2CCN(c3cccc(Cl)c3)CC2)C1=O)c1ccccc1`, the Ki in test [1] was found to be 10000 nM; in test [2] it was 1740 nM. On to `COc1ccccc1N1CCN(CCNC(=O)[C@@H]2CCCN2C(=O)C23CC4CC(CC(C4)C2)C3)CC1`, for which the inhibitory constant (Ki) in test [1] is 350 nM; in test [2], 1920 nM. `COc1ccccc1N1CCN(CCCN2C(=O)C[C@H](NC(=O)CC3CC4CCC3C4)C2=O)CC1` (stereo partly drawn): the Ki in test [1] was found to be 40 nM. `O=C(NCCN1CCN(c2cccc(Cl)c2)CC1)[C@@H]1CCC(=O)N1C(=O)C1CCCCC1`: the Ki turned out to be 8520 nM in test [1] and 3260 nM in test [2]. In test [1], `COc1ccccc1N1CCN(CCCCNC(=O)[C@@H]2CCC(=O)N2C(=O)C2CCCCC2)CC1` showed a Ki of 17 nM. Consider `O=C(N[C@H]1CC(=O)N(CCN2CCN(c3cccc(Cl)c3)CC2)C1=O)C1CCCCC1`, for which the Ki in test [1] was 3780 nM; in test [2], 1410 nM. The like results for `O=C(N[C@H]1CC(=O)N(CCCCN2CCN(c3cccc(Cl)c3)CC2)C1=O)c1ccccc1` were, in that order, 41 nM and 75 nM. Turning to `O=C(NCCN1CCN(c2cccc(Cl)c2)CC1)[C@@H]1CCCN1C(=O)C1CCCC1`, the Ki in test [1] was 2010 nM; in test [2], 357 nM. On to `COc1ccccc1N1CCN(CCCNC(=O)[C@@H]2CCCN2C(C)=O)CC1`, for which the Ki in test [1] came to 580 nM; in test [2] it was 3140 nM. For `COc1ccccc1N1CCN(CCN2C(=O)C[C@H](NC(=O)CC3CC4CCC3C4)C2=O)CC1` (stereo partly drawn), in that order: 497 nM and 12400 nM. For `COc1ccccc1N1CCN(CCCCNC(=O)[C@@H]2CCCN2C(=O)C23CC4CC(CC(C4)C2)C3)CC1`, in that order: 3 nM and 503 nM. For `COc1ccccc1N1CCN(CCCCNC(=O)[C@@H]2CCCN2C(=O)C2CCCCC2)CC1`, the Ki is 19 nM in test [1] and 990 nM in test [2].

Source of the values: ChEMBL document CHEMBL1153881, “The influence of an ethylene spacer on the 5-HT(1A) and 5-HT(2A) receptor affinity of arylpiperazine derivatives of amides with N-acylated amino acids and 3-differently substituted pyrrolidine-2,5-diones” (Eur J Med Chem, 2009).
